Measurements published in ChEMBL document CHEMBL3286372, “Design, synthesis and structure-activity relationship of novel semi-synthetic flavonoids as antiproliferative agents” (2014).

How the values were obtained:
Assay type in all cases: functional
SK-MEL-28 = test: Growth inhibition of human SK-MEL-28 cells after 48 hrs by coulter counting analysis; settings: SK-MEL-28, 48 h
Outline: (§1)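 Five-dose NCI-60 follow-up, 0.01–100 µM, made from DMSO stock in buffered saline (final DMSO <1%), in duplicate wells. Cells in RPMI 1640 with 10% FBS at 6×10^4 cells/ml, 37 °C, 5% CO2, 48 h. Cells diluted tenfold in saline, Coulter-counted and corrected for dilution. GI50, TGI and LC50 taken from log concentration–percent growth curves.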

786-0 = test: Growth inhibition of human 786-0 cells after 48 hrs by coulter counting analysis; settings: 786-0, 48 h
Outline: (§2)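 NCI five-dose screen at 0.01-100 µM, diluted from DMSO stocks in buffered saline (final DMSO <1%). Cells at 6×10^4 cells/ml in RPMI 1640 with 10% FBS, in duplicate wells, at 37 °C under 5% CO2 for 48 h. Cells diluted tenfold in saline and Coulter-counted. GI50, TGI and LC50 taken from log concentration-growth inhibition curves.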

NCI-H226 = test: Growth inhibition of human NCI-H226 cells after 48 hrs by coulter counting analysis; settings: NCI-H226, 48 h; outline: as §1
CCRF-CEM = test: Growth inhibition of human CCRF-CEM cells after 48 hrs by coulter counting analysis; outline: as §2
MDA-MB-435 = test: Growth inhibition of human MDA-MB-435 cells after 48 hrs by coulter counting analysis; settings: MDA-MB-435, 48 h; outline: as §2
[1] = Growth inhibition of human NCI-ADR-RES cells after 48 hrs by coulter counting analysis; outline: as §1
A498 = test: Growth inhibition of human A498 cells after 48 hrs by coulter counting analysis; settings: A498, 48 h; outline: as §2
[2] = Growth inhibition of human OVCAR5 cells after 48 hrs by coulter counting analysis; settings: OVCAR-5, 48 h; outline: as §1
[3] = Growth inhibition of human HOP92 cells after 48 hrs by coulter counting analysis; settings: HOP-92, 48 h; outline: as §2
[4] = Growth inhibition of human HCC2998 cells after 48 hrs by coulter counting analysis; settings: HCC 2998, 48 h; outline: as §2
ACHN = test: Growth inhibition of human ACHN cells after 48 hrs by coulter counting analysis; outline: as §2
A549 = test: Growth inhibition of human A549/ATCC cells after 48 hrs by coulter counting analysis; settings: A549, 48 h; outline: as §2
[5] = Growth inhibition of human SF295 cells after 48 hrs by coulter counting analysis; settings: SF-295, 48 h; outline: as §1
CAKI-1 = test: Growth inhibition of human CAKI-1 cells after 48 hrs by coulter counting analysis; settings: CAKI-1, 48 h; outline: as §2
MCF7 = test: Growth inhibition of human MCF7 cells after 48 hrs by coulter counting analysis; settings: MCF7, 48 h; outline: as §2
SK-MEL-2 = test: Growth inhibition of human SK-MEL-2 cells after 48 hrs by coulter counting analysis; settings: SK-MEL-2, 48 h; outline: as §1
NCI-H23 = test: Growth inhibition of human NCI-H23 cells after 48 hrs by coulter counting analysis; settings: NCI-H23, 48 h; outline: as §1
KM12 = test: Growth inhibition of human KM12 cells after 48 hrs by coulter counting analysis; settings: KM12, 48 h; outline: as §2
[6] = Growth inhibition of human NCI60 cells after 48 hrs by coulter counting analysis; settings: NCI60, 48 h
Outline: (§3)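 Five-dose screen (0.01-100 µM, DMSO-solubilized, under 1% DMSO final), cells in RPMI 1640 + 10% FBS at 6×10^4 cells/ml, duplicate wells, 37 °C, 5% CO2, 48 h. Cells then diluted tenfold in saline and counted by Coulter counter with dilution correction. Controls held buffer/saline/DMSO at matching dilutions. GI50 derived from log concentration-percent growth inhibition curves.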

[7] = Growth inhibition of human UACC62 cells after 48 hrs by coulter counting analysis; settings: UACC-62, 48 h
Outline: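 NCI five-dose screen, 0.01-100 µM, from DMSO stocks diluted in buffer saline (final DMSO <1%). Cells grown in RPMI 1640 + 10% FBS, seeded at 6×10^4 cells/ml, in duplicate wells. Exposure 48 h at 37 °C, 5% CO2. Cells diluted 10-fold in saline and counted by Coulter counter. GI50 derived from log concentration–percent growth inhibition curves. Controls carried matching PBS/saline/DMSO.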

SK-MEL-5 = test: Growth inhibition of human SK-MEL-5 cells after 48 hrs by coulter counting analysis; settings: SK-MEL-5, 48 h; outline: as §1
SNB-19 = test: Growth inhibition of human SNB19 cells after 48 hrs by coulter counting analysis; settings: SNB-19, 48 h; outline: as §1
HL-60(TB) = test: Growth inhibition of human HL-60(TB) cells after 48 hrs by coulter counting analysis; settings: HL-60, 48 h; outline: as §3
SN12C = test: Growth inhibition of human SN12C cells after 48 hrs by coulter counting analysis; outline: as §1
MDA-MB-468 = test: Growth inhibition of human MDA-MB-468 cells at 10 uM after 48 hrs by sulforhodamine B assay relative to control; settings: MDA-MB-468, 48 h, read-out: GI
Outline: (§4)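 NCI-60 primary screen at a single 10 µM dose. Continuous 48 h exposure, with growth or viability estimated by sulforhodamine B protein staining. Reported as percent growth inhibition of treated cells relative to untreated growth.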

RPMI-8226 = test: Growth inhibition of human RPMI8226 cells at 10 uM after 48 hrs by sulforhodamine B assay relative to control; settings: RPMI-8226, 48 h, read-out: GI; outline: as §4
NCI-H460 = test: Growth inhibition of human NCI-H460 cells at 10 uM after 48 hrs by sulforhodamine B assay relative to control; settings: NCI-H460, 48 h, read-out: GI; outline: as §4
[8] = Growth inhibition of human MOLT4 cells at 10 uM after 48 hrs by sulforhodamine B assay relative to control; settings: MOLT-4, 48 h, read-out: GI; outline: as §4
[9] = Growth inhibition of human OVCAR8 cells at 10 uM after 48 hrs by sulforhodamine B assay relative to control; settings: OVCAR-8, 48 h, read-out: GI; outline: as §4
[10] = Growth inhibition of human SF539 cells after 48 hrs by coulter counting analysis; settings: SF-539, 48 h; outline: as §1

Row | SMILES | GI50 (SK-MEL-28) [nM] | GI50 (786-0) [nM] | GI50 (NCI-H226) [nM] | GI50 (CCRF-CEM) [nM] | GI50 (MDA-MB-435) [nM] | GI50 [1] [nM] | GI50 [2] [nM] | GI50 [3] [nM] | GI50 [4] [nM] | GI50 (ACHN) [nM] | GI50 (A549) [nM] | GI50 [5] [nM] | GI50 (CAKI-1) [nM] | GI50 (MCF7) [nM] | GI50 (SK-MEL-2) [nM] | GI50 (NCI-H23) [nM] | GI50 (KM12) [nM] | LC50 [6] [nM] | TGI [6] [nM] | GI50 [7] [nM] | also measured
1 | COc1c(C(=O)/C=C/c2ccc(Cl)cc2)c(O)c(Br)c2occc12 | 9860 | 2990 | 2840 | 2660 | 3050 | 3070 | 6040 | 1390 | 2500 | 5090 | 6720 | 6670 | 3350 | 2360 | 4160 | 3250 | 3490 | 87100 | 28800 | 3470 | GI50 (A498): 3920 nM; GI50 (SK-MEL-5): 3330 nM; GI50 (SNB-19): 8240 nM; GI50 (HL-60(TB)): 1720 nM; GI50 (SN12C): 3770 nM
2 | COc1c2occc2c(OC)c2c(=O)c(CN3CCOCC3)c(/C=C/c3ccc(Cl)cc3)oc12 | 2170 | 3090 | 2790 | 1780 | 2050 | 3120 | 2760 | 1280 | 2850 | 2470 | 2850 | 2010 | 2450 | 2100 | 1650 | 3000 | 2100 | 87100 | 33100 | 1900 | inhibition of growth at 10 µM (MDA-MB-468): 86%; inhibition of growth at 10 µM (RPMI-8226): 60%; inhibition of growth at 10 µM (NCI-H460): 88%; inhibition of growth at 10 µM [8]: 93%; inhibition of growth at 10 µM [9]: 60%; GI50 (SK-MEL-5): 1240 nM; GI50 (SN12C): 3050 nM
3 | C=CCc1c(O)c(C(=O)/C=C/c2ccc(Cl)cc2)c(OC)c2ccoc12 | 2320 | 4830 | 1520 | 3330 | 2060 | 2230 | 2800 | 1690 | 1790 | 2310 | 4700 | 2770 | 2610 | 2510 | 3970 | 2780 | 3720 | 37200 | 11000 | 2880 | GI50 (A498): 2770 nM; GI50 (SK-MEL-5): 2070 nM; GI50 (SNB-19): 2850 nM; GI50 [10]: 1790 nM; GI50 (SN12C): 4960 nM
4 | C=CCc1c(O)c(C(=O)/C=C/c2ccccc2)c(OC)c2ccoc12 | 2490 | 4120 | 1480 | 2750 | 2780 | 1880 | 3220 | 1330 | 1730 | 3790 | 4410 | 2440 | 2800 | 2730 | 3040 | 2520 | 4060 | 41700 | 11200 | 2740 | GI50 (A498): 1740 nM; GI50 (SK-MEL-5): 2660 nM; GI50 (SNB-19): 2850 nM; GI50 [10]: 1710 nM; GI50 (SN12C): 3790 nM
